Drawing on ChEMBL document CHEMBL1275429, “Pharmacodynamic characterization of ceftobiprole in experimental pneumonia caused by phenotypically diverse Staphylococcus aureus strains” (Antimicrob Agents Chemother, 2008), this text covers MIC for five molecules.

Common to all, as to format: functional
For experiment [1], the system named is Staphylococcus aureus. Briefly: Antimicrobial activity against hospital acquired methicillin-resistant Staphylococcus aureus 152 by broth microdilution method. An outline of the steps: (§1)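 Broth microdilution run in triplicate following CLSI guidelines. Isolates were stored at –80°C in double-strength skim milk and subcultured twice on Trypticase soy agar with 5% sheep blood before testing.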

For experiment [2], the system named is Staphylococcus aureus. Briefly: Antimicrobial activity against hospital acquired methicillin-resistant Staphylococcus aureus 149 by broth microdilution method. An outline of the steps:
as §1
(In general: Dilution methods test growth across graded concentrations, often in twofold steps.)

The subject of experiment [3] is Staphylococcus aureus. Briefly: Antimicrobial activity against hospital acquired methicillin-resistant Staphylococcus aureus 56 by broth microdilution method. An outline of the steps: as §1
Experiment [4] relates to Staphylococcus aureus. Briefly: Antimicrobial activity against community acquired methicillin-resistant Staphylococcus aureus 147 by broth microdilution method. An outline of the steps: as §1
In experiment [5] the test system is Staphylococcus aureus. Kind of experiment: Antimicrobial activity against community acquired methicillin-resistant Staphylococcus aureus 146 by broth microdilution method. An outline of the steps: as §1
In experiment [6] the test system is Staphylococcus aureus. Kind of experiment: Antimicrobial activity against community acquired methicillin-resistant Staphylococcus aureus 144 by broth microdilution method. An outline of the steps: as §1
Experiment [7] has as its system Staphylococcus aureus. Kind of experiment: Antimicrobial activity against methicillin-susceptible Staphylococcus aureus ATCC 25923 by broth microdilution method. An outline of the steps:
as §1

The subject of experiment [8] is Staphylococcus aureus. Kind of experiment: Antimicrobial activity against methicillin-susceptible Staphylococcus aureus ATCC 29213 by broth microdilution method. An outline of the steps: as §1

Molecules are shown by their SMILES. ≈ marks a conversion by molar mass, not a printed value. A value given as a limit tells only on which side of the number the result lay.

One may read the MIC as the lowest concentration found to suppress growth. For `CCC[C@@H]1C[C@@H](C(=O)N[C@@H]([C@H]2O[C@H](SC)[C@H](O)[C@@H](O)[C@H]2O)[C@H](C)Cl)N(C)C1` [CLINDAMYCIN], the MIC was 0.125 µg/mL (≈ 0.294 µM) against Staphylococcus aureus [1]; 0.125 µg/mL (≈ 0.294 µM) in the experiment on Staphylococcus aureus [2]; 0.25 µg/mL (≈ 0.588 µM) against Staphylococcus aureus [3]; 0.125 µg/mL (≈ 0.294 µM) against Staphylococcus aureus [4]; 0.25 µg/mL (≈ 0.588 µM) against Staphylococcus aureus [5]; above 16 µg/mL in the experiment on Staphylococcus aureus [6]. Also, the MIC in the experiment on Staphylococcus aureus [7] and in the experiment with Staphylococcus aureus [8] was 0.125 µg/mL (≈ 0.294 µM) each time.
Turning to `C[C@H]1c2cccc(O)c2C(=O)C2=C(O)[C@]3(O)C(=O)C(C(N)=O)=C(O)[C@@H](N(C)C)[C@@H]3[C@@H](O)[C@@H]21.O` [DOXYCYCLINE], the MIC with Staphylococcus aureus [1] came to 0.5 µg/mL; with Staphylococcus aureus [2] it was 0.5 µg/mL; in the experiment with Staphylococcus aureus [3], 8 µg/mL; against Staphylococcus aureus [4], 2 µg/mL; against Staphylococcus aureus [5], 2 µg/mL; with Staphylococcus aureus [6], 0.5 µg/mL. Moreover, the minimum inhibitory concentration (MIC) is 0.25 µg/mL against Staphylococcus aureus [7] and 0.5 µg/mL in the experiment with Staphylococcus aureus [8].
Consider `CC[C@H]1OC(=O)[C@H](C)[C@@H](O[C@H]2C[C@@](C)(OC)[C@@H](O)[C@H](C)O2)[C@H](C)[C@@H](O[C@@H]2O[C@H](C)C[C@H](N(C)C)[C@H]2O)[C@](C)(O)C[C@@H](C)C(=O)[C@H](C)[C@@H](O)[C@]1(C)O` [ERYTHROMYCIN], for which the MIC with Staphylococcus aureus [1] was 1 µg/mL (≈ 1.36 µM); against Staphylococcus aureus [2], above 32 µg/mL; with Staphylococcus aureus [3], 32 µg/mL (≈ 43.6 µM); against Staphylococcus aureus [4], above 32 µg/mL; in the experiment with Staphylococcus aureus [5], above 32 µg/mL; in the experiment with Staphylococcus aureus [6], above 32 µg/mL. Besides, the MIC with Staphylococcus aureus [7] came to 0.5 µg/mL (≈ 0.681 µM); against Staphylococcus aureus [8], 1 µg/mL (≈ 1.36 µM).
In the case of `C[C@H]1COc2c(N3CCN(C)CC3)c(F)cc3c(=O)c(C(=O)O)cn1c23.C[C@H]1COc2c(N3CCN(C)CC3)c(F)cc3c(=O)c(C(=O)O)cn1c23.O` [LEVOFLOXACIN], the MIC worked out at 0.25 µg/mL against Staphylococcus aureus [1]; 8 µg/mL in the experiment with Staphylococcus aureus [2]; 0.25 µg/mL in the experiment with Staphylococcus aureus [3]; 8 µg/mL in the experiment with Staphylococcus aureus [4]; 8 µg/mL in the experiment with Staphylococcus aureus [5]; 0.5 µg/mL against Staphylococcus aureus [6]. For the same molecule, the MIC in the experiment on Staphylococcus aureus [7] and with Staphylococcus aureus [8] was 0.25 µg/mL throughout.
`CC(=O)NC[C@H]1CN(c2ccc(N3CCOCC3)c(F)c2)C(=O)O1` [LINEZOLID] gave an MIC against Staphylococcus aureus [3] of 8 µg/mL (≈ 23.7 µM).
